Experimental data from ChEMBL document CHEMBL4229550, “An antimycobacterial pleuromutilin analogue effective against dormant bacilli” (Bioorg Med Chem, 2018).
Values after ≈ are worked out from the molar mass of the structure shown. Active and inactive are the calls of the source. No cut-off for these calls is given here.

Tests used:
Streptococcus salivarius [1] = assay: Bactericidal activity against Streptococcus salivarius ATCC 6301 incubated for 24 hrs under aerobic condition by MABA; assay type: functional; settings: ATCC 6301, 24 h
Staphylococcus aureus [2] = assay: Antibacterial activity against Staphylococcus aureus BAA 2094 incubated for 24 hrs under aerobic condition by MABA; assay type: functional; settings: BAA 2094, 24 h, read-out: MIC100
Outline: (§1)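 Resazurin was then added from a 0.08% stock for 1 h. MIC100 was the lowest concentration where the dye stayed blue (pink means growth). Absorbance was also read at 570 and 600 nm.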

Klebsiella pneumoniae = assay: Bactericidal activity against Klebsiella pneumoniae ATCC 12019 incubated for 24 hrs under aerobic condition by MABA; assay type: functional; settings: ATCC 12019, 24 h
[3] = Cmax in Balb/c mouse lung at 30 mg/kg, po; assay type: ADME, organism-based; design: dose 30 mg/kg, route oral
Staphylococcus aureus [4] = assay: Antibacterial activity against Staphylococcus aureus ATCC 25923 incubated for 24 hrs under aerobic condition by MABA; assay type: functional; settings: ATCC 25923, 24 h, read-out: MIC100
Outline: (§2)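 Mid-log cultures at OD 0.5 were exposed to serial dilutions under aerobic conditions at 37 °C for 24 h. Resazurin was then added from a 0.08% stock for 1 h. MIC100 was the lowest concentration where the dye stayed blue (pink means growth). Absorbance was also read at 570 and 600 nm.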

Bacillus subtilis = assay: Bactericidal activity against Bacillus subtilis ATCC 6051 incubated for 24 hrs under aerobic condition by MABA; assay type: functional; settings: ATCC 6051, 24 h
Staphylococcus aureus [5] = assay: Bactericidal activity against Staphylococcus aureus BAA 44 incubated for 24 hrs under aerobic condition by MABA; assay type: functional; settings: BAA 44, 24 h
[6] = AUC (0 to infinity) in Balb/c mouse at 30 mg/kg, po; assay type: ADME, organism-based; design: dose 30 mg/kg, route oral, time infinity; settings: in vivo
Outline: (§3)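 Single oral dose of 30 mg/kg in BALB/c mice (n = 6). Serum PK parameters were t1/2, tmax, Cmax and AUC over 0–24 h and to infinity. Oral bioavailability F was calculated against the 3 mg/kg IV dose.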

[7] = Half life in Balb/c mouse at 3 mg/kg, iv; assay type: ADME, organism-based; settings: in vivo
Outline: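 Single 3 mg/kg IV dose in three BALB/c mice; serum half-life is derived from the concentration–time profile.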

[8] = tested on: Mycobacterium tuberculosis; assay: Bactericidal activity against replicating Mycobacterium tuberculosis H37Rv incubated for 15 days under aerobic condition by MABA; assay type: functional; settings: 360 h
Outline: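 Mtb H37Rv grown in 7H9/OADC at 37 °C with shaking to OD600 0.5. The 0.5-OD culture is exposed aerobically to serial dilutions for 15 days at 37 °C. Resazurin (0.02% stock) is then added for 4 h at 37 °C with shaking.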

[9] = Apparent permeability from apical to basolateral side in human Caco2 cells at 10 uM after 2 hrs by LC-MS/MS analysis; assay type: ADME, cell-based; settings: caco-2, 2 h
Acinetobacter baumannii = assay: Antibacterial activity against Acinetobacter baumannii ATCC 19606 incubated for 24 hrs under aerobic condition by MABA; assay type: functional; settings: ATCC 19606 = CIP 70.34 = JCM 6841, 24 h, read-out: MIC100; outline: as §2
Streptococcus pneumoniae = assay: Bactericidal activity against Streptococcus pneumoniae ATCC 6301 incubated for 24 hrs under aerobic condition by MABA; assay type: functional; settings: ATCC 6301, 24 h
Escherichia coli [10] = assay: Inhibition of protein translation/transcription in Escherichia coli S30 cell extract at 0.5 ug/ml using circular DNA with pBESTluc after 60 mins by luciferase reporter gene assay; assay type: functional
Outline: (§4)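 Coupled transcription/translation used E. coli S30 extract, amino acid mix and premix, with the pBESTluc template carrying firefly luciferase under the tac promoter. Compounds were added in DMSO and reactions were started with DNA. Incubation was 60 min at 37 °C, stopped on ice, and luciferase was read after adding assay substrate.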

[11] = tested on: Mycobacterium tuberculosis; assay: Antibacterial activity against Mycobacterium tuberculosis Erdman infected in Balb/c mouse assessed as reduction in bacterial load in lungs at 100 mg/kg, po for 3 weeks starting from 10 days post infection measured on day 21 post infection; assay type: functional, Erdman = ATCC 35801
Outline: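 Female BALB/c mice, 7–8 weeks old, are aerosol-infected with Mtb Erdman. From day 10 they receive oral gavage in water for three weeks, in groups of 5. Lungs and spleens are harvested at day 21 post-infection and plated for CFU. Efficacy is the log10 reduction in lung burden versus untreated (vehicle) controls.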

Escherichia coli [12] = assay: Inhibition of protein translation/transcription in Escherichia coli S30 cell extract at 0.1 ug/ml using circular DNA with pBESTluc after 60 mins by luciferase reporter gene assay; assay type: functional; outline: as §4
Erythrocyte = assay: Hemolytic activity in sheep erythrocytes after 2 hrs; assay type: ADME, cell-based; settings: Ovis aries
Outline: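 Washed heparinized sheep erythrocytes at 3% in buffer pH 7.4 were treated with 2–200 µg/mL for 2 h at 37 °C with gentle shaking. Triton X-100 (0.01–1%) was the positive control and PEG:H2O diluent the negative control. Released hemoglobin was read at OD540 and % hemolysis calculated against both controls.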

[13] = Half life in Balb/c mouse serum at 30 mg/kg, po; assay type: ADME, organism-based
Outline: (§5)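 Single 30 mg/kg oral dose in six BALB/c mice; serum half-life and tmax are derived from the concentration–time profile.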

[14] = AUC (0 to 24 hrs) in Balb/c mouse lung at 30 mg/kg, po; assay type: ADME, organism-based; design: dose 30 mg/kg, time < 24 hr, route oral; settings: in vivo
Enterococcus faecalis [15] = assay: Bactericidal activity against Enterococcus faecalis ATCC 349 incubated for 24 hrs under aerobic condition by MABA; assay type: functional; settings: ATCC 349, 24 h
Mus musculus = assay: AUC (0 to 24 hrs) in Balb/c mouse at 3 mg/kg, iv; assay type: ADME, organism-based; design: time < 24 hr, dose 3 mg/kg, route intravenous; settings: in vivo
Outline: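 Single IV dose of 3 mg/kg in BALB/c mice (n = 3). Serum concentration-time data were used to derive t1/2, Cmax and AUC over 0–24 h and to infinity.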

[16] = Cmax in Balb/c mouse at 30 mg/kg, po; assay type: ADME, organism-based; design: dose 30 mg/kg, route oral; settings: in vivo; outline: as §3
Streptococcus salivarius [17] = assay: Antibacterial activity against Streptococcus salivarius […] incubated for 24 hrs under aerobic condition by MABA; assay type: functional; settings: read-out: MIC100; outline: as §1
Staphylococcus aureus [18] = assay: Bactericidal activity against Staphylococcus aureus BAA 2094 incubated for 24 hrs under aerobic condition by MABA; assay type: functional; settings: BAA 2094, 24 h
[19] = tested on: Mycolicibacterium smegmatis; assay: Bactericidal activity against Mycobacterium smegmatis ATCC 607 incubated for 48 hrs under aerobic condition by MABA; assay type: functional; settings: ATCC 607, 48 h
Staphylococcus aureus [20] = assay: Bactericidal activity against Staphylococcus aureus ATCC 25923 incubated for 24 hrs under aerobic condition by MABA; assay type: functional; settings: ATCC 25923, 24 h
Staphylococcus aureus [21] = assay: Antibacterial activity against Staphylococcus aureus incubated for 24 hrs under aerobic condition by MABA; assay type: functional; settings: read-out: MIC100; outline: as §1
[22] = tested on: Mycobacterium tuberculosis; assay: Bactericidal activity against Mycobacterium tuberculosis H37Rv at 2 times MIC measured every 24 hrs up to 12 days by time kill assay relative to control; assay type: functional
Outline: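 Mid-log H37Rv (OD 0.5) is diluted to OD 0.25 and exposed at MIC, 2×MIC or 4×MIC. Every 24 h cultures are diluted 10- to 10,000-fold and plated on 7H10/OADC agar. Plates are incubated 15 days at 37 °C before colony counts.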

[23] = Half life in Balb/c mouse at 30 mg/kg, po; assay type: ADME, organism-based; settings: in vivo; outline: as §5
Enterococcus faecalis [24] = assay: Bactericidal activity against Enterococcus faecalis ATCC 19433 incubated for 24 hrs under aerobic condition by MABA; assay type: functional; settings: ATCC 19433, 24 h

CC[C@]1(C)C[C@@H](OC(=O)CSC(C)(C)CNC(=O)[C@H](N)CC(C)C)[C@]2(C)[C@H](C)CC[C@]3(CC[C@@H](O)[C@H]32)[C@@H](C)[C@@H]1O
MBC (Streptococcus salivarius [1]): > 25 µg/mL | MIC (Staphylococcus aureus [2]): > 25 µg/mL | MBC (Klebsiella pneumoniae): 25 µg/mL (≈ 42.9 µM) | Cmax [3]: 6070 ng/g | MIC (Staphylococcus aureus [4]): > 25 µg/mL | MBC (Bacillus subtilis): > 25 µg/mL | MBC (Staphylococcus aureus [5]): > 25 µg/mL | AUC(0-inf) [6]: 2890 ng·h/mL | half-life [7]: 9.98 h | MBC [8]: 0.83 µg/mL (≈ 1.42 µM) | Papp [9]: 3.39 ×10⁻⁶ cm/s | MIC (Acinetobacter baumannii): 1.56 µg/mL (≈ 2.68 µM) | MBC (Streptococcus pneumoniae): > 25 µg/mL | inhibition (Escherichia coli [10]): Active | log(activity) [11]: 0.2 | inhibition (Escherichia coli [12]): Active | IC50 (Erythrocyte): > 200 µM | half-life [13]: 10.5 h | AUC [14]: 66281 ng·h/g | MBC (Enterococcus faecalis [15]): > 25 µg/mL | AUC (Mus musculus): 993 ng·h/mL | Cmax [16]: 1340 ng/mL | MIC (Streptococcus salivarius [17]): 6.25 µg/mL (≈ 10.7 µM) | MBC (Staphylococcus aureus [18]): > 25 µg/mL | MBC [19]: 25 µg/mL (≈ 42.9 µM) | MBC (Staphylococcus aureus [20]): > 25 µg/mL | MIC (Staphylococcus aureus [21]): 0.78 µg/mL (≈ 1.34 µM) | Activity [22]: 100% | half-life [23]: 4.02 h | MBC (Enterococcus faecalis [24]): 12.5 µg/mL (≈ 21.4 µM)
